Results: ChEMBL document CHEMBL2040781, “Design, synthesis, and biological evaluation of chromone-based p38 MAP kinase inhibitors” (J Med Chem, 2011)
Active and inactive are the calls of the source. No cut-off for these calls is given here.

Experiments:
[1] = biological target: Platelet-derived growth factor receptor beta (Homo sapiens) (UniProt P09619); assay: Inhibition of human PDGFRbeta assessed as remaining activity at 0.8 uM after 40 mins by scintillation counting
[2] = biological target: Glycogen synthase kinase-3 beta (Homo sapiens) (UniProt P49841); assay: Inhibition of human GSK3beta assessed as remaining activity at 0.8 uM after 40 mins by scintillation counting
[3] = biological target: Protein kinase C theta type (Homo sapiens) (UniProt Q04759); assay: Inhibition of human PKCtheta assessed as remaining activity at 0.8 uM after 40 mins by scintillation counting
[4] = biological target: Cyclin-dependent kinase 7/ cyclin H (Homo sapiens) (UniProt P51946+P50613); assay: Inhibition of human CDK7/cyclinH/MAT1 assessed as remaining activity at 0.8 uM after 40 mins by scintillation counting; type: protein-complex assay
[5] = biological target: Ribosomal protein S6 kinase alpha-1 (Homo sapiens) (UniProt Q15418); assay: Inhibition of human Rsk1 assessed as remaining activity at 0.8 uM after 40 mins by scintillation counting
[6] = test system: MDA-MB-436; assay: Antiproliferative activity against human MDA-MB-436 cells at 1 uM after 4 hrs by prestoblue cell viability assay; type: functional, cell-based
[7] = species: Homo sapiens; assay: Inhibition of human PI3K assessed as remaining activity at 0.8 uM after 40 mins by scintillation counting
[8] = biological target: Ephrin type-B receptor 4 (Homo sapiens) (UniProt P54760); assay: Inhibition of human EphB4 assessed as remaining activity at 0.8 uM after 40 mins by scintillation counting
[9] = biological target: Cyclin-dependent kinase 1/cyclin B1 (Homo sapiens) (UniProt P06493+P14635); assay: Inhibition of human CDK1/cyclinB assessed as remaining activity at 0.8 uM after 40 mins by scintillation counting; type: protein-complex assay
[10] = biological target: Casein kinase II subunit alpha' (Homo sapiens) (UniProt P19784); assay: Inhibition of human CK2alpha2 assessed as remaining activity at 0.8 uM after 40 mins by scintillation counting
[11] = biological target: Rho-associated protein kinase 1 (Homo sapiens) (UniProt Q13464); assay: Inhibition of human ROCK-I assessed as remaining activity at 0.8 uM after 40 mins by scintillation counting
[12] = biological target: Tyrosine-protein kinase Fyn (Homo sapiens) (UniProt P06241); assay: Inhibition of human Fyn assessed as remaining activity at 0.8 uM after 40 mins by scintillation counting
[13] = test system: MCF7; assay: Antiproliferative activity against human MCF7 cells at 1 uM after 4 hrs by prestoblue cell viability assay; type: functional, cell-based
[14] = biological target: Tyrosine-protein kinase ABL1 (Homo sapiens) (UniProt P00519); assay: Inhibition of human Abl assessed as remaining activity at 0.8 uM after 40 mins by scintillation counting
[15] = biological target: Protein kinase C alpha type (Homo sapiens) (UniProt P17252); assay: Inhibition of human PKCalpha assessed as remaining activity at 0.8 uM after 40 mins by scintillation counting
[16] = biological target: Ribosomal protein S6 kinase beta-1 (Homo sapiens) (UniProt P23443); assay: Inhibition of human p70S6K assessed as remaining activity at 0.8 uM after 40 mins by scintillation counting
[17] = biological target: Aurora kinase A (Homo sapiens) (UniProt O14965); assay: Inhibition of human Aurora-A assessed as remaining activity at 0.8 uM after 40 mins by scintillation counting
[18] = biological target: Interleukin-1 receptor-associated kinase 4 (Homo sapiens) (UniProt Q9NWZ3); assay: Inhibition of human IRAK4 assessed as remaining activity at 0.8 uM after 40 mins by scintillation counting
[19] = biological target: Calcium/calmodulin-dependent protein kinase type 1 (Homo sapiens) (UniProt Q14012); assay: Inhibition of human CaMKI assessed as remaining activity at 0.8 uM after 40 mins by scintillation counting
[20] = biological target: Mitogen-activated protein kinase 10 (Homo sapiens) (UniProt P53779); assay: Inhibition of human JNK3 assessed as remaining activity at 0.8 uM after 40 mins by scintillation counting
[21] = biological target: Eukaryotic elongation factor 2 kinase (Homo sapiens) (UniProt O00418); assay: Inhibition of human eEF-2K assessed as remaining activity at 0.8 uM after 40 mins by scintillation counting
[22] = biological target: SRSF protein kinase 1 (Homo sapiens) (UniProt Q96SB4); assay: Inhibition of human SRPK1 assessed as remaining activity at 0.8 uM after 40 mins by scintillation counting
[23] = biological target: cGMP-dependent protein kinase 1 (Homo sapiens) (UniProt Q13976); assay: Inhibition of human PKG1alpha assessed as remaining activity at 0.8 uM after 40 mins by scintillation counting
[24] = biological target: Epidermal growth factor receptor (Homo sapiens) (UniProt P00533); assay: Inhibition of human EGFR assessed as remaining activity at 0.8 uM after 40 mins by scintillation counting
[25] = test system: MCF7; assay: Potentiation of anisomycin-mediated cytotoxicity in human MCF7 cells at 1 uM after 4 hrs by prestoblue cell viability assay; type: functional, cell-based
[26] = biological target: Mitogen-activated protein kinase 12 (Homo sapiens) (UniProt P53778); assay: Inhibition of human SAPK3 assessed as remaining activity at 0.8 uM after 40 mins by scintillation counting
[27] = biological target: Tyrosine-protein kinase JAK2 (Homo sapiens) (UniProt O60674); assay: Inhibition of human JAK2 assessed as remaining activity at 0.8 uM after 40 mins by scintillation counting
[28] = biological target: ALK tyrosine kinase receptor (Homo sapiens) (UniProt Q9UM73); assay: Inhibition of human ALK assessed as remaining activity at 0.8 uM after 40 mins by scintillation counting
[29] = biological target: MAP kinase-interacting serine/threonine-protein kinase 2 (Homo sapiens) (UniProt Q9HBH9); assay: Inhibition of human Mnk2 assessed as remaining activity at 0.8 uM after 40 mins by scintillation counting
[30] = biological target: Mitogen-activated protein kinase kinase kinase 9 (Homo sapiens) (UniProt P80192); assay: Inhibition of human MLK1 assessed as remaining activity at 0.8 uM after 40 mins by scintillation counting
[31] = biological target: Mitogen-activated protein kinase 13 (Homo sapiens) (UniProt O15264); assay: Inhibition of human SAPK4 assessed as remaining activity at 0.8 uM after 40 mins by scintillation counting
[32] = biological target: Mitogen-activated protein kinase 8 (Homo sapiens) (UniProt P45983); assay: Inhibition of human JNK1alpha1 assessed as remaining activity at 0.8 uM after 40 mins by scintillation counting
[33] = biological target: T1, Mitogen-activated protein kinase 14 (Homo sapiens, UniProt Q16539); assay: Inhibition of human SAPK2a assessed as remaining activity at 0.8 uM after 40 mins by scintillation counting
[34] = biological target: T1, Mitogen-activated protein kinase 14; assay: Inhibition of anisomycin-induced p38alpha MAPK signalling in human MCF7 cells assessed as inhibition of HSP27 activation at 10 uM after 30 mins by SDS PAGE analysis; type: cell-based
How it was run: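 MCF-7 cells were preincubated with the compound at the indicated doses for 30 min, then stimulated with 10 μg/mL anisomycin for another 30 min. Total cell lysates were resolved by SDS-PAGE and immunoblotted with antibodies against phosphorylated ATF2, p38 and HSP27, with tubulin as the loading control.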

T1 sequence (Q16539 whole entry): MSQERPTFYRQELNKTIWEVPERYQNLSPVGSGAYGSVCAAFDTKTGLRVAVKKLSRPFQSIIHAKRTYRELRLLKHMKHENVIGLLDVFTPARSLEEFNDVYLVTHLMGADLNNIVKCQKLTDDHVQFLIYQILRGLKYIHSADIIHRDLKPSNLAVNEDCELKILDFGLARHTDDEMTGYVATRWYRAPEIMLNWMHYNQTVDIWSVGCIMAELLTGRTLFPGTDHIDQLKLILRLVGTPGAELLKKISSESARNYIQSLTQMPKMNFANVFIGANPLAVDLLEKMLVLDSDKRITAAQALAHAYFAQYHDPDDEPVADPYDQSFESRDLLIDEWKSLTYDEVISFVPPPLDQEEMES
Chain of Calcium/calmodulin-dependent protein kinase type 1 (Homo sapiens) (Q14012 whole entry, looked up): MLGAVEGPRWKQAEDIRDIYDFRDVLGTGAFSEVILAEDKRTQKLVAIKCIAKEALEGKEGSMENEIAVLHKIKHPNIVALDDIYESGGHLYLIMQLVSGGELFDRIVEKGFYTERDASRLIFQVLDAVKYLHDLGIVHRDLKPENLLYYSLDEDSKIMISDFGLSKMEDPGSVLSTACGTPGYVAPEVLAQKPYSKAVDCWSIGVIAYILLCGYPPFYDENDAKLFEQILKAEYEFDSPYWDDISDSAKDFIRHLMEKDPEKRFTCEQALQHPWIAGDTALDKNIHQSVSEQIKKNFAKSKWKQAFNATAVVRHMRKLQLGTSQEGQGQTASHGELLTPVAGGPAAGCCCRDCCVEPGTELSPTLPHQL
Chain of Mitogen-activated protein kinase 12 (Homo sapiens) (P53778 whole entry): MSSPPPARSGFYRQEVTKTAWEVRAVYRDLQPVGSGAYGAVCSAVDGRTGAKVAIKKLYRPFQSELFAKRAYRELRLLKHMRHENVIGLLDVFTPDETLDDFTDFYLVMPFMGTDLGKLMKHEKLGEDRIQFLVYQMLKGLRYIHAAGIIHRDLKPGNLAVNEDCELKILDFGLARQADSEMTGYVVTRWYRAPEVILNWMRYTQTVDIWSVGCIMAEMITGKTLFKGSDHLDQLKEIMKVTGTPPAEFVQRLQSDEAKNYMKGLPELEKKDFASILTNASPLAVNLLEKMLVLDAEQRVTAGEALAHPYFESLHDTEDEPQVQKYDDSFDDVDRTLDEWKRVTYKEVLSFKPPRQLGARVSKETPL
Chain of Casein kinase II subunit alpha' (Homo sapiens) (P19784 whole entry, looked up): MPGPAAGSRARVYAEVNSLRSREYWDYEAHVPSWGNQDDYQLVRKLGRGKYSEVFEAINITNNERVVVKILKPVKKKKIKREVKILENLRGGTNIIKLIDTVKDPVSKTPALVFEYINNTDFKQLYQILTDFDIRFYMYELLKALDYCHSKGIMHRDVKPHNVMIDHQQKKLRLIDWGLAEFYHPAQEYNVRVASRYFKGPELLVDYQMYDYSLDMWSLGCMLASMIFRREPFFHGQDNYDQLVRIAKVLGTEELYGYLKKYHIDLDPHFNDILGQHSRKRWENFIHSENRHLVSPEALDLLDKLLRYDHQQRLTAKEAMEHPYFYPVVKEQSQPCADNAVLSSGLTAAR
Chain of Tyrosine-protein kinase ABL1 (Homo sapiens) (P00519 whole entry): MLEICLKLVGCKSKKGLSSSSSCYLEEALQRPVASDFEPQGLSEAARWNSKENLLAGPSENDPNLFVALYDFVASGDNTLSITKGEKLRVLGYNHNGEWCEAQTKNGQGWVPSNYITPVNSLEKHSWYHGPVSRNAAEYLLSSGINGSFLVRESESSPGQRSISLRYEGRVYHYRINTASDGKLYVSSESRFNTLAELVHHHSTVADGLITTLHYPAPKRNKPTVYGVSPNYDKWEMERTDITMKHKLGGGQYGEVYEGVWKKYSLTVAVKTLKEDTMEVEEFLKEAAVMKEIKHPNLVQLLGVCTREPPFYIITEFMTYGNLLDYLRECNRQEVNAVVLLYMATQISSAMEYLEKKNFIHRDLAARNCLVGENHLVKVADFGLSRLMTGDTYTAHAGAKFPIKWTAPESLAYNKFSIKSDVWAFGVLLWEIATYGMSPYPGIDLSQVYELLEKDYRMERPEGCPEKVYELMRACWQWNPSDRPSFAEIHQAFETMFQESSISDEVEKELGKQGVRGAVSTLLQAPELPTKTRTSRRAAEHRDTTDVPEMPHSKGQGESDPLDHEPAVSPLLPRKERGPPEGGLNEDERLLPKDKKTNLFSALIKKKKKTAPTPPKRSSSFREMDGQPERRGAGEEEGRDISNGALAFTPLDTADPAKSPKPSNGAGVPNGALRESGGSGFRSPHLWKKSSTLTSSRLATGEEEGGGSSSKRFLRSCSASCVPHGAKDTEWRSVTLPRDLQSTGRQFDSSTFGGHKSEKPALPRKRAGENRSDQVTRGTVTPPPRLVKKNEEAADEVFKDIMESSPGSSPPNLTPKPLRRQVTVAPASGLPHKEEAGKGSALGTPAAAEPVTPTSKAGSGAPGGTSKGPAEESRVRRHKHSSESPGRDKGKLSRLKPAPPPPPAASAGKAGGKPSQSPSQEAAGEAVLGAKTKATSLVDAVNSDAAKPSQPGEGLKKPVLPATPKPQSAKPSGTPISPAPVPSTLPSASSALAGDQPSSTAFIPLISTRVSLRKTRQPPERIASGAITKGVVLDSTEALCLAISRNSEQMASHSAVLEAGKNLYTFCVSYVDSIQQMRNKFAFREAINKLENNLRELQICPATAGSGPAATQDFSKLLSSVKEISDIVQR
Chain of Rho-associated protein kinase 1 (Homo sapiens) (Q13464 2-1354 limits assumed): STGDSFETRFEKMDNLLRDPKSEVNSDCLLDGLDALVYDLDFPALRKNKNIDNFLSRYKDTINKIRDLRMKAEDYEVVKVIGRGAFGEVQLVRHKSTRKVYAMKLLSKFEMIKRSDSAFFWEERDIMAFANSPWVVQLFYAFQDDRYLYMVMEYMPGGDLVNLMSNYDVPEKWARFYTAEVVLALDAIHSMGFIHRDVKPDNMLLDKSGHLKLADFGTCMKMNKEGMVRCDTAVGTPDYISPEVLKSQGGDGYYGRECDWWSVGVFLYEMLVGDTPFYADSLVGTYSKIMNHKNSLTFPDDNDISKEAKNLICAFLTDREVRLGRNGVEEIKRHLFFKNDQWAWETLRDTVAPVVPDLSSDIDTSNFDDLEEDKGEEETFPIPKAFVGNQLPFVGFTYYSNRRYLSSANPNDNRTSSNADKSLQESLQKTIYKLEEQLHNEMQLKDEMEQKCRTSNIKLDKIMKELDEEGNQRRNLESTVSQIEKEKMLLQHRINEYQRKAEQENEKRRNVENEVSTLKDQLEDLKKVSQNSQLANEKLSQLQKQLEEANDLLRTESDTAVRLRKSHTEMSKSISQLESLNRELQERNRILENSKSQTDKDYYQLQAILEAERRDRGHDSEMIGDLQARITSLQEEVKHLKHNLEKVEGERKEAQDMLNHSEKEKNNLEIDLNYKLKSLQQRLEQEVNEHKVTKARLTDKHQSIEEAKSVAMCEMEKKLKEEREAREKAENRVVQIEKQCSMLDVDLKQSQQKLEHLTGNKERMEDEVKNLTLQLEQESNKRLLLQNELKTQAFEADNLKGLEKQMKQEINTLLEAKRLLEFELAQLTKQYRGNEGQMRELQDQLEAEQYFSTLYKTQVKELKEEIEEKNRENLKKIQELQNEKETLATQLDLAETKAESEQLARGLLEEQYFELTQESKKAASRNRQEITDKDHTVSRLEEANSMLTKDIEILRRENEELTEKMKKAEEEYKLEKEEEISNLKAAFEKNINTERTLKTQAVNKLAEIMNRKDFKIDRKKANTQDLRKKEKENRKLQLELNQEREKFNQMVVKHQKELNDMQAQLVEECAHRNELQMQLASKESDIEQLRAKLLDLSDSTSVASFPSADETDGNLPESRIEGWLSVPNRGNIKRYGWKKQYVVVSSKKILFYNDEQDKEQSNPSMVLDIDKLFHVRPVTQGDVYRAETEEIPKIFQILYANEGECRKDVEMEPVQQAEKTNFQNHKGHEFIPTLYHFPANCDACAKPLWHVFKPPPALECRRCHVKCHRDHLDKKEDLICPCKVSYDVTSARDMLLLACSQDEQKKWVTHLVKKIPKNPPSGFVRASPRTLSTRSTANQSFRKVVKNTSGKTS
Chain of Mitogen-activated protein kinase 8 (Homo sapiens) (P45983 whole entry): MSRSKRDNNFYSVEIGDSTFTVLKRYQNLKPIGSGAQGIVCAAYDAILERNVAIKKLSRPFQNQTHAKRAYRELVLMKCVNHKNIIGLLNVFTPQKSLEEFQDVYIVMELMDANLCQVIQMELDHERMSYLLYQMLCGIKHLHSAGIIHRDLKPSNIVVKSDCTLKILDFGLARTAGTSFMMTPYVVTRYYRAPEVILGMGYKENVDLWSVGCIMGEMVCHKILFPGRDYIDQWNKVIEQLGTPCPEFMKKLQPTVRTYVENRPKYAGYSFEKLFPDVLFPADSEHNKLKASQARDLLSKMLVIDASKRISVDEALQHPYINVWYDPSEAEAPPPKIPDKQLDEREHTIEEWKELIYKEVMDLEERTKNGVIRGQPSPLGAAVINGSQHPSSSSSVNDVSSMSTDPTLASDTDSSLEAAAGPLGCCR

| Activity [1] [%] | Activity [2] [%] | Activity [3] [%] | Activity [4] [%] | Activity [5] [%] | Activity [7] [%] | Activity [8] [%] | Activity [9] [%] | Activity [10] [%] | Activity [11] [%] | Activity [12] [%] | Activity [14] [%] | Activity [15] [%] | Activity [16] [%] | Activity [17] [%] | Activity [18] [%] | Activity [19] [%] | Activity [20] [%] | SMILES | Activity [6] | Activity [13] | further results |
| --- | --- | --- | --- | --- | --- | --- | --- | --- | --- | --- | --- | --- | --- | --- | --- | --- | --- | --- | --- | --- | --- |
| 107 | 132 | 95 | 100 | 104 | 100 | 97 | 95 | 105 | 94 | 100 | 111 | 96 | 102 | 104 | 91 | 94 | 21 | CC(C)Nc1cc(-c2oc3ccccc3c(=O)c2-c2ccc(F)cc2)ccn1 | inactive | inactive | Activity [21]: 100%; Activity [22]: 109%; Activity [23]: 104%; Activity [24]: 106%; Activity [25]: inactive; Activity [26]: 96%; Activity [27]: 109%; Activity [28]: 88%; Activity [29]: 96%; Activity [30]: 95%; Activity [31]: 104%; Activity [32]: 84%; Activity [33]: -3% |
| 105 | 124 | 102 | 101 | 104 | 100 | 98 | 93 | 104 | 106 | 103 | 106 | 102 | 102 | 107 | 95 | 96 | 24 | O=c1c(-c2ccc(F)cc2)c(-c2ccnc(NC3CCCCC3)c2)oc2ccccc12 | inactive | inactive | Imax [34]: Active; Activity [21]: 101%; Activity [22]: 116%; Activity [23]: 102%; Activity [24]: 114%; Activity [25]: inactive; Activity [26]: 97%; Activity [27]: 102%; Activity [28]: 91%; Activity [29]: 103%; Activity [30]: 101%; Activity [31]: 112%; Activity [32]: 96%; Activity [33]: -1% |
